Laboratory results reported in ChEMBL document CHEMBL3804769, “Antibacterial Diamines Targeting Bacterial Membranes” (J Med Chem, 2016).
Activity calls are given as the source filed them. No cut-off for these calls is given here.

How the values were obtained:
Staphylococcus aureus [1] = assay: Antibacterial activity against methicillin-resistant Staphylococcus aureus clinical isolate 10076B SPA type 2 after 24 hrs by microbroth dilution method; assay type: functional
How it was run: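 MRSA isolates from ICU surfaces, stored at −80 °C and grown in Mueller-Hinton broth. Overnight cultures diluted and added to serially diluted compound at ~10⁵ CFU/mL, broth microdilution. Plates incubated 24 h at 37 °C, growth read as absorbance at 620 nm. MIC99 taken as the lowest concentration giving complete growth inhibition.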

Pseudomonas aeruginosa [2] = assay: Antibiofilm activity against Pseudomonas aeruginosa PAO1 ATCC 47085 at 64 ug/ml after 24 hrs by crystal violet staining-based spectrophotometry; assay type: functional, organism-based
How it was run: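 PAO1 grown 2 h in LB at 37 °C with shaking, then diluted 1:1000 in 10% LB-PBS to 3 × 10⁵ CFU/mL and mixed with serially diluted compound. Biofilms grown on peg lids 24 h at 37 °C, static. Pegs washed, stained with 0.1% crystal violet for 15 min, dye eluted in 95% ethanol and read at 600 nm. Control was 10% LB-PBS.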

Pseudomonas aeruginosa [3] = assay: Antibiofilm activity against Pseudomonas aeruginosa PAO1 ATCC 47085 assessed as dispersal of formed biofilm after 24 hrs by crystal violet staining-based spectrophotometry; assay type: functional, organism-based
How it was run: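 Biofilms first grown 24 h on peg lids without compound, then washed. Pegs transferred into serially diluted compound in 10% LB-PBS and incubated a further 24 h at 37 °C. Remaining biofilm stained with crystal violet, eluted in ethanol and read at 600 nm. 300 μM EDTA as positive control for dispersal.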

Pseudomonas aeruginosa [4] = assay: Bactericidal activity against Pseudomonas aeruginosa PAO1 ATCC 47085 in exponential-phase assessed as reduction in bacterial burden at 4 times MIC99 upto 6 hrs by time-kill assay; assay type: functional
How it was run: (§1)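 Overnight cultures washed and resuspended in PBS, then diluted 100-fold into LB (exponential-phase model) or into 1% PBS (stationary-phase model). Test agent added at 4× MIC99. Incubated at 37 °C with shaking at 200 rpm. CFU counted on LB agar at 0, 2, 4 and 6 h.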

Pseudomonas aeruginosa [5] = assay: Bactericidal activity against Pseudomonas aeruginosa PAO1 ATCC 47085 in stationary-phase assessed as reduction in bacterial burden at 4 times MIC99 after 4 hrs by time-kill assay; assay type: functional, organism-based; how it was run: as §1
[6] = Cytotoxicity against HEK293T/17 cells after 48 hrs by MTS conversion assay; assay type: cell-based, HEK-293T; conditions: human
How it was run: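 HEK293T/17 and A549 cells maintained in DMEM with 10% FBS at 37 °C, 5% CO2. Seeded at 10⁴ cells per well; after 24 h, washed with PBS and exposed to serially diluted compound for 48 h. Viability read by MTS conversion. CC50 obtained by nonlinear regression.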

[7] = Selectivity index, ratio of CC50 for HEK293T/17 cells to MIC99 for Pseudomonas aeruginosa PAO1 ATCC 47085; assay type: toxicity, cell-based; conditions: human, read-out: Selectivity Index
How it was run: (§2)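 CC50: HEK293T/17 or A549 cells seeded at 10⁴ per well in DMEM with 10% FBS at 37 °C, 5% CO2. After 24 h, wells PBS-washed and serially diluted compound applied for 48 h, with viability read by MTS and CC50 taken by nonlinear regression. MIC99 by CLSI broth microdilution, overnight at 37 °C without shaking, from three independent tests. SI = CC50/MIC99.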

[8] = Selectivity index, ratio of CC50 for human A549 cells to MIC99 for Pseudomonas aeruginosa PAO1 ATCC 47085; assay type: toxicity, cell-based; conditions: read-out: Selectivity Index; how it was run: as §2
[9] = Selectivity index, ratio of CC50 for human A549 cells to MIC99 for methicillin-resistant Staphylococcus aureus clinical isolate
Caenorhabditis elegans = assay: Toxicity in adult L4/juvenile L1 stages of Caenorhabditis elegans N2 assessed as effect on egg production at 64 ug/ml incubated for 96 hrs measured every 12 hrs; assay type: organism-based; conditions: in vivo
How it was run: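 C. elegans N2 maintained on NGM agar at 22 °C. Compound mixed into molten NGM agar at 64 μg/mL. L4 adults, L1 juveniles and synchronized eggs transferred onto test plates and kept 96 h at 22 °C. Checked every 12 h for death, development and egg production. Gentamicin and […] as controls.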

Pseudomonas aeruginosa [10] = assay: Antibacterial activity against Pseudomonas aeruginosa PAO1 ATCC 47085 in exponential-phase assessed as cytoplasmic membrane depolarization at 1 to 4 times MIC99 by fluorescent probe DiSC3-5 based fluorophotometric analysis; assay type: functional, organism-based
How it was run: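 Log-phase cells (OD600 ~0.7) washed and resuspended to OD600 0.05 in 5 mM HEPES pH 7.2 with 5 mM glucose and 100 mM KCl. Loaded with 0.4 μM DiSC3-5 in the dark until fluorescence fell stably by about 90%. Compound added at 4× or 1× MIC99 and fluorescence recorded continuously at 25 °C (ex 622/em 670 nm). 2,4-Dinitrophenol as positive control. Three independent experiments.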

Pseudomonas aeruginosa [11] = assay: Bactericidal activity against Pseudomonas aeruginosa PAO1 ATCC 47085 assessed as reduction in bacterial burden at 4 times MIC99; assay type: functional
Pseudomonas aeruginosa [12] = assay: Antibacterial activity against Pseudomonas aeruginosa PAO1 ATCC 47085 assessed as increase in outer membrane permeability at 1 to 4 times MIC99 by fluorescent probe 1-N-phenylnaphthylamine based fluorescence assay; assay type: functional, organism-based
How it was run: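 PAO1 cells harvested at OD600 ~0.5, washed, and resuspended in 5 mM HEPES pH 7.2 with 10 μM NPN (final) and 10 mM sodium azide (final). Held 30 min at room temperature in the dark. Compound added at 4× or 1× MIC99 and NPN fluorescence recorded continuously (ex 350/em 420 nm). Gentamicin at 4× MIC99 as positive control. Three independent experiments.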

Staphylococcus aureus [13] = assay: Antibacterial activity against Staphylococcus aureus RN4220 ATCC 35556 in early exponential-phase assessed as numerous spherical double layered mesosome like structures at 2 times MIC99 after 30 to 60 mins by transmission electron microscopy; assay type: functional, organism-based
How it was run: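 Cells grown in LB to early exponential phase (OD600 ~0.4). Exposed to 2× MIC99 for 15–60 min, washed twice in phosphate buffer, fixed in 2.5% glutaraldehyde, then imaged by transmission electron microscopy.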

Staphylococcus aureus [14] = assay: Antibacterial activity against Staphylococcus aureus RN4220 ATCC 35556 at 0.5 times MIC99 after 24 hrs by checkerboard assay in presence of kanamycin; assay type: functional
How it was run: (§3)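 Checkerboard assay: compound serially diluted along one axis of a 96-well plate and antibiotic along the other, in LB. Each well inoculated with 2 × 10⁴ CFU and incubated 24 h at 37 °C. ΣFIC = FIC A + FIC B, where each FIC is the combination MIC99 divided by the MIC99 of that drug alone.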

Pseudomonas aeruginosa [15] = assay: Antibacterial activity against Pseudomonas aeruginosa PAO1 ATCC 47085 at 0.5 times MIC99 after 24 hrs by checkerboard assay in presence of ampicillin; assay type: functional; how it was run: as §3
Pseudomonas aeruginosa [16] = assay: Antibacterial activity against Pseudomonas aeruginosa PAO1 ATCC 47085 at 0.5 times MIC99 after 24 hrs by checkerboard assay in presence of norfloxacin; assay type: functional; how it was run: as §3
Pseudomonas aeruginosa [17] = assay: Antibacterial activity against Pseudomonas aeruginosa PAO1 ATCC 47085 at 0.5 times MIC99 after 24 hrs by checkerboard assay in presence of kanamycin; assay type: functional; how it was run: as §3

Cl.Cl.S=C(NCCCNCCCCCNCCCNC(=S)NCC(c1ccccc1)c1ccccc1)NCC(c1ccccc1)c1ccccc1
MIC99 (Staphylococcus aureus [1]): 1 µg/mL
Activity (Pseudomonas aeruginosa [2]): Active
Activity (Pseudomonas aeruginosa [3]): Active
Activity (Pseudomonas aeruginosa [4]): 4 deltalog10CFU/ml
Activity (Pseudomonas aeruginosa [5]): Active
CC50 at 48 h [6]: 32 µg/mL
selectivity ratio [7]: 4
selectivity ratio [8]: 8
Selectivity Index [9]: 64
Activity (Caenorhabditis elegans): Non-toxic
Activity (Pseudomonas aeruginosa [10]): Active
Activity (Pseudomonas aeruginosa [11]): >2 deltalog10CFU/ml
Activity (Pseudomonas aeruginosa [12]): Active
Activity (Staphylococcus aureus [13]): Active
fractional inhibitory concentration index (FICI) (Staphylococcus aureus [14]): 0.25
fractional inhibitory concentration index (FICI) (Pseudomonas aeruginosa [15]): 2
fractional inhibitory concentration index (FICI) (Pseudomonas aeruginosa [16]): 0.75
fractional inhibitory concentration index (FICI) (Pseudomonas aeruginosa [17]): 0.75
